Reference: the M2OR odorant receptor database

What was measured:
Settings in all cases: stereoisomer not certain
UniProt E9PZ66 = biological target: T1, UniProt E9PZ66
T1 sequence (whole entry): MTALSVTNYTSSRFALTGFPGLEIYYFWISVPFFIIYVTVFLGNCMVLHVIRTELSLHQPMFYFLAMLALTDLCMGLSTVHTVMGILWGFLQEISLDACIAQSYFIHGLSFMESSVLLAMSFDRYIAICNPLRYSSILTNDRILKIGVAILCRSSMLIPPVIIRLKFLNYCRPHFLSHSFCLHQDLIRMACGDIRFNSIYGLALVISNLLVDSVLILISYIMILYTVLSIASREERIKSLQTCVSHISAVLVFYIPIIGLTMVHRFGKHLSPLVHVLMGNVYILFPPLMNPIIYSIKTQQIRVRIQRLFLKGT
Method in brief: (§1)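 Whether a receptor–molecule pair is responsive (active) rests on the original authors' judgment that its measured signal was statistically different from baseline. Pairs without that judgment are non-responsive (inactive). Sources used varied assay methods, commonly transient luciferase assays in mammalian cell lines.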

UniProt E9Q4X7 = biological target: T2, UniProt E9Q4X7
T2 sequence (whole entry): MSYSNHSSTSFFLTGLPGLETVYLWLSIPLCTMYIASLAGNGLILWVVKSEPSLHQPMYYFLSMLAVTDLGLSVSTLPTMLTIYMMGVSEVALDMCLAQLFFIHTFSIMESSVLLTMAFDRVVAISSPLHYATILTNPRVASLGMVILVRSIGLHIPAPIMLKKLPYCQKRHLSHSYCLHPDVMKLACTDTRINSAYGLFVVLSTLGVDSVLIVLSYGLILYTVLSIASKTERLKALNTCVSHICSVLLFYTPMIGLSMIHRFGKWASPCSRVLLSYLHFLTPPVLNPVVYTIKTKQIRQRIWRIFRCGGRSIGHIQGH
Method in brief: as §1

UniProt E9Q546 = biological target: T3, UniProt E9Q546
T3 sequence (whole entry): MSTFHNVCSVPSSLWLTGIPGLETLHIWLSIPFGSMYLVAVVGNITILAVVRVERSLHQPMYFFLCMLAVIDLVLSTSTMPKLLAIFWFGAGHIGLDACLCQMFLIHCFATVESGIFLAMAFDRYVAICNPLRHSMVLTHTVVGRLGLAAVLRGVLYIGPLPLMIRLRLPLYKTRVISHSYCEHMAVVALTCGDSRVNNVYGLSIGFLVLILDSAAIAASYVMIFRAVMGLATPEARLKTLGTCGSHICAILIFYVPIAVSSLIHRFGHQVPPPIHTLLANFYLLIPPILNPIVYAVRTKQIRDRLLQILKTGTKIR
Method in brief: as §1

UniProt E9Q6Z7 = biological target: T4, UniProt E9Q6Z7
T4 sequence (whole entry): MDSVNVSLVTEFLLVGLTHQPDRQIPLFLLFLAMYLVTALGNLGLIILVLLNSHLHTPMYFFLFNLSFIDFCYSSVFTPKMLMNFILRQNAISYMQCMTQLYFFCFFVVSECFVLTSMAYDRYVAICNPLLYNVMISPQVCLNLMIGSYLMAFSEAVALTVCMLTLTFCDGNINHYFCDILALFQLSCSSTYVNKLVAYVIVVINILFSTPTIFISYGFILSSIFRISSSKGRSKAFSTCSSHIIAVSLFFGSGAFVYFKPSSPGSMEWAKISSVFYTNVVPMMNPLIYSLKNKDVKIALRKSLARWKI
Method in brief: as §1

Measured: odorant receptor agonist call;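 note: active if original authors judged signal statistically different from baseline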

C=CC(=C)CCC=C(C)CCC=C(C)C
inactive: UniProt E9PZ66 | UniProt E9Q4X7 | UniProt E9Q546 | UniProt E9Q6Z7

CCc1occc(=O)c1O
inactive: UniProt E9PZ66 | UniProt E9Q4X7 | UniProt E9Q546 | UniProt E9Q6Z7

CCSCC
inactive: UniProt E9PZ66 | UniProt E9Q4X7 | UniProt E9Q546 | UniProt E9Q6Z7

CCOC(=O)C(C)CC (stereo unspecified)
inactive: UniProt E9PZ66 | UniProt E9Q4X7 | UniProt E9Q546 | UniProt E9Q6Z7

C=C(CC)CCCC(C)(C)O
inactive: UniProt E9PZ66 | UniProt E9Q4X7 | UniProt E9Q546 | UniProt E9Q6Z7

CCCCCCCCC=CC=O
inactive: UniProt E9PZ66 | UniProt E9Q4X7 | UniProt E9Q546 | UniProt E9Q6Z7

CC(=O)C=CC1=C(C)CCCC1(C)C
inactive: UniProt E9PZ66 | UniProt E9Q4X7 | UniProt E9Q546 | UniProt E9Q6Z7

O=C(O)C1CCC1
inactive: UniProt E9PZ66 | UniProt E9Q4X7 | UniProt E9Q546 | UniProt E9Q6Z7

COC(OC)c1ccccc1
inactive: UniProt E9PZ66 | UniProt E9Q4X7 | UniProt E9Q546 | UniProt E9Q6Z7

CCCO
inactive: UniProt E9PZ66 | UniProt E9Q4X7 | UniProt E9Q546 | UniProt E9Q6Z7

CSSCc1ccco1
inactive: UniProt E9PZ66 | UniProt E9Q4X7 | UniProt E9Q546 | UniProt E9Q6Z7

CCCCCOC(=O)CCC
inactive: UniProt E9PZ66 | UniProt E9Q4X7 | UniProt E9Q546 | UniProt E9Q6Z7

C=CC(=O)CCCCC
inactive: UniProt E9PZ66 | UniProt E9Q4X7 | UniProt E9Q546 | UniProt E9Q6Z7

OCC=Cc1ccccc1
inactive: UniProt E9PZ66 | UniProt E9Q4X7 | UniProt E9Q546 | UniProt E9Q6Z7

Cc1occc1SSc1ccoc1C
inactive: UniProt E9PZ66 | UniProt E9Q4X7 | UniProt E9Q546 | UniProt E9Q6Z7

CCCCCCCCOC=O
inactive: UniProt E9PZ66 | UniProt E9Q4X7 | UniProt E9Q546 | UniProt E9Q6Z7

CCCCCC(=Cc1ccccc1)C(OC)OC
inactive: UniProt E9PZ66 | UniProt E9Q4X7 | UniProt E9Q546 | UniProt E9Q6Z7

Cc1ccc(OC(=O)C(C)C)cc1
inactive: UniProt E9PZ66 | UniProt E9Q4X7 | UniProt E9Q546 | UniProt E9Q6Z7

CCC=CCCC=CC=O
inactive: UniProt E9PZ66 | UniProt E9Q4X7 | UniProt E9Q546 | UniProt E9Q6Z7

C1CCOCC1
inactive: UniProt E9PZ66 | UniProt E9Q4X7 | UniProt E9Q546 | UniProt E9Q6Z7

CCCCCCCCCCOC(C)=O
inactive: UniProt E9PZ66 | UniProt E9Q4X7 | UniProt E9Q546 | UniProt E9Q6Z7

CC1CCC(C(C)C)C(=O)C1 (stereo unspecified)
inactive: UniProt E9PZ66 | UniProt E9Q4X7 | UniProt E9Q546 | UniProt E9Q6Z7

CCCCCC(C=O)=Cc1ccccc1
inactive: UniProt E9PZ66 | UniProt E9Q4X7 | UniProt E9Q546 | UniProt E9Q6Z7

C=C1C2CCC(C2)C1(C)C (stereo unspecified)
inactive: UniProt E9PZ66 | UniProt E9Q4X7 | UniProt E9Q546 | UniProt E9Q6Z7

c1ccc2ncccc2c1
inactive: UniProt E9PZ66 | UniProt E9Q4X7 | UniProt E9Q546 | UniProt E9Q6Z7

CCCCCCCCCC=CC=O
inactive: UniProt E9PZ66 | UniProt E9Q4X7 | UniProt E9Q546 | UniProt E9Q6Z7

CC(CC=O)CCCC(C)(C)O (stereo unspecified)
inactive: UniProt E9PZ66 | UniProt E9Q4X7 | UniProt E9Q546 | UniProt E9Q6Z7

CNc1ccccc1C(=O)OC
inactive: UniProt E9PZ66 | UniProt E9Q4X7 | UniProt E9Q546 | UniProt E9Q6Z7

CCC=CCCCCC=O
inactive: UniProt E9PZ66 | UniProt E9Q4X7 | UniProt E9Q546 | UniProt E9Q6Z7
